We go through 22 molecules from ChEMBL document CHEMBL3124765, “Glucal-conjugated sterols as novel vascular leakage blocker: structure-activity relationship focusing on the C17-side chain” (Eur J Med Chem, 2014).

The species named for experiment [1] is Homo sapiens. Description: Antiapoptotic activity against HREC at 10 ug/ml after 48 hrs by MTT assay. The experiment is classed as functional. Background: Formazan colour is commonly taken as a measure of viable cells.
The species named for experiment [2] is Homo sapiens. Description: Antiapoptotic activity against HREC assessed as reduction in VEGF-induced actin stress fibre formation at 10 to 20 ug/ml incubated for 60 mins prior to VEGF challenge measured after 60 mins by immunofluorescence microscopy. The experiment is classed as functional.
Experiment [3] is filed under the species Homo sapiens. Description: Antiapoptotic activity against VEGF-treated HREC assessed as enhancement of occludin integrity at 10 ug/ml incubated for 60 mins prior to 50 ng/ml VEGF challenge measured after 60 mins by ZO-1 staining-based microscopy. The experiment is classed as functional.
Experiment [4] is filed under the species Homo sapiens. Description: Antiapoptotic activity against VEGF-treated HREC assessed as enhancement of occludin integrity at 1 to 10 ug/ml incubated for 60 mins prior to 20 ng/ml VEGF challenge measured after 60 mins by ZO-1 staining-based microscopy. The experiment is classed as functional.
The species entered for experiment [5] is Homo sapiens. Description: Antiapoptotic activity against HREC assessed as stabilization of cortical actin ring by measuring reduction of VEGF-induced actin stress fibre formation at 10 ug/ml incubated for 60 mins prior to VEGF challenge measured after 60 mins by immunofluorescence microscopy. The experiment is classed as functional.
Experiment [6] is filed under the species Homo sapiens. Description: Antiapoptotic activity against VEGF-treated HREC assessed as enhancement of occludin integrity at 10 ug/ml incubated for 60 mins prior to VEGF challenge measured after 60 mins by immunofluorescence microscopy. The experiment is classed as functional.
The test system of experiment [7] is Mus musculus. Description: Inhibition of VEGF-induced retinal vascular leakage in C57BL/6 mouse diabetic retinopathy model at 10 ug/ml, […] after 24 hrs by FITC-dextran staining-based fluorescein angiography. The experiment is classed as functional, organism-based. The essentials:
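Eight-week-old C57BL/6 mice received an intravitreal injection of VEGF (50 ng) with or without analog ([…]) in one eye, and DMSO vehicle (same total volume, […]) in the contralateral eye. After 24 h, 40-kDa FITC-dextran (3 mg) was injected into the left ventricle and circulated 5 min. Eyes were fixed in 4% PFA and retinas flat-mounted for fluorescence microscopy.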

Experiment [8] concerns Mus musculus. Description: Inhibition of retinal vascular leakage in C57BL/6 mouse diabetic retinopathy model at 10 ug/ml, […] after 24 hrs by FITC-dextran staining-based fluorescein angiography. The experiment is classed as functional, organism-based. The essentials: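 Diabetes induced in C57BL/6 mice with streptozotocin 90 mg/kg i.p. in citrate buffer pH 4.5, daily for 4 days; mice with glucose >300 mg/dl 3 days later were used. Analog ([…]) given intravitreally to one eye, DMSO to the other; n=5/group. At 24 h, leakage assessed by FITC-dextran angiography and Evans blue extraction (620 nm) normalized to retinal weight, blood dye and circulation time.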

For experiment [9], the species on record is Homo sapiens. Description: Antiapoptotic activity against HREC after 48 hrs by MTT assay. The experiment is classed as functional. The essentials:
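Serum-deprived human retinal endothelial cells (passages 2–7, grown on gelatin-coated dishes in EBM-2/EGM-2 with 20% FBS) exposed to analogs for 48 h; viability read by MTT colorimetric assay. Single-point screen at 10 mg/mL; dose-response over […]. Controls were medium alone (0 h) and DMSO vehicle.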

Experiment [10] has as its system Mus musculus. Description: Inhibition of retinal vascular leakage in C57BL/6 mouse diabetic retinopathy model assessed as restoration of reduced occludin expression at 10 ug/ml, […] after 24 hrs by Western blotting analysis. The experiment is classed as functional, organism-based. In general terms: Immunoblotting shows a protein as a band on a membrane.

Each structure is given as a SMILES string. Calls of active or inactive are those of the source. The calls are words filed in the database; no cut-off is given here.

`CCCCO/N=C(\C)[C@H]1CC[C@H]2[C@@H]3CC=C4C[C@@H](OC5C=C[C@H](OC(C)=O)C(COC(C)=O)O5)CC[C@]4(C)[C@H]3CC[C@]12C` (single isomer, unassigned): the result in experiment [1] was Active.

Take `CC(=O)OC[C@H]1OC(O[C@H]2CC[C@@]3(C)C(=CC[C@H]4[C@@H]5CC[C@H](/C(C)=C/CCC(C)C)[C@@]5(C)CC[C@@H]43)C2)C=C[C@@H]1OC(C)=O` (stereo partly specified): the outcome in experiment [1] and in experiment [2] was Active. As for `CC(=O)OC[C@H]1OC(O[C@H]2CC[C@@]3(C)C(=CC[C@H]4[C@@H]5CC[C@H]([C@H](C)CCCC(C)C)[C@@]5(C)CC[C@@H]43)C2)C=C[C@@H]1OC(C)=O` (stereo partly specified), the outcome in experiment [3], in experiment [4], in experiment [1], in experiment [5] and in experiment [6] was Active. For the molecule `CC(=O)OC[C@H]1OC(O[C@H]2CC[C@@]3(C)C(=CC[C@H]4[C@@H]5CC[C@H](/C(C)=N/OC6CCCC6)[C@@]5(C)CC[C@@H]43)C2)C=C[C@@H]1OC(C)=O` (stereo partly specified), the inhibition entry in experiment [7], in experiment [8] and in [10] was “Active” each time. In addition, the result in [3], in [4], in experiment [1], in [5] and in [6] was Active. Also, the Activity result in experiment [9] is “Dose-dependent effect”. In the case of `C=CCO/N=C(\C)[C@H]1CC[C@H]2[C@@H]3CC=C4C[C@@H](OC5C=C[C@H](OC(C)=O)C(COC(C)=O)O5)CC[C@]4(C)[C@H]3CC[C@]12C` (single isomer, unassigned), the result in experiment [1] was Active. In the case of `CC(=O)OC[C@H]1OC(O[C@H]2CC[C@@]3(C)C(=CC[C@H]4[C@@H]5CC[C@H](/C(C)=N/O)[C@@]5(C)CC[C@@H]43)C2)C=C[C@@H]1OC(C)=O` (stereo partly specified), in [1], the outcome was Active.

`CC(=O)OC[C@H]1OC(O[C@H]2CC[C@@]3(C)C(=CC[C@H]4[C@@H]5CC[C@H](/C(C)=N/OCc6cccnc6)[C@@]5(C)CC[C@@H]43)C2)C=C[C@@H]1OC(C)=O` (stereo partly specified): the outcome in [1] was inactive. `CC(=O)OC[C@H]1OC(O[C@H]2CC[C@@]3(C)C(=CC[C@H]4[C@@H]5CC[C@H](/C(C)=N/OCC(C)C)[C@@]5(C)CC[C@@H]43)C2)C=C[C@@H]1OC(C)=O` (stereo partly specified): the result in [1] was Active.

For `CC(C)=CCC[C@](C)(O)[C@H]1CC[C@]2(C)[C@@H]1[C@H](O)C[C@@H]1[C@@]3(C)CC[C@H](O[C@@H]4O[C@H](CO)[C@@H](O)[C@H](O)[C@H]4O[C@@H]4O[C@H](CO)[C@@H](O)[C@H](O)[C@H]4O)C(C)(C)[C@@H]3CC[C@]12C`, in [1], the result was Active. On the same count and under the same terms, the value for `C=C(CCC=C(C)C)[C@H]1CC[C@]2(C)[C@@H]1[C@H](O)C[C@@H]1[C@@]3(C)CC[C@H](O[C@@H]4O[C@H](CO)[C@@H](O)[C@H](O)[C@H]4O[C@@H]4O[C@H](CO)[C@@H](O)[C@H](O)[C@H]4O)C(C)(C)[C@@H]3CC[C@]12C` was “Active”. For the molecule `CC(=O)OC[C@H]1OC(O[C@H]2CC[C@@]3(C)C(=CC[C@H]4[C@@H]5CC[C@H](/C(C)=N/OCCC(C)C)[C@@]5(C)CC[C@@H]43)C2)C=C[C@@H]1OC(C)=O` (stereo partly specified), the outcome in experiment [1] was Active. `CO/N=C(\C)[C@H]1CC[C@H]2[C@@H]3CC=C4C[C@@H](OC5C=C[C@H](OC(C)=O)C(COC(C)=O)O5)CC[C@]4(C)[C@H]3CC[C@]12C` (single isomer, unassigned): the outcome in [1] was Active. As to `CC(=O)OC[C@H]1OC(O[C@H]2CC[C@@]3(C)C(=CC[C@H]4[C@@H]5CC[C@H](/C(C)=N/OC6C=CCCC6)[C@@]5(C)CC[C@@H]43)C2)C=C[C@@H]1OC(C)=O` (stereo partly specified), the result in experiment [1], in experiment [5] and in experiment [6] was Active. In [9], the Activity entry was “Dose-dependent effect”. Take `CC(=O)OCC1OC(O[C@H]2CC[C@@]3(C)C(=CC[C@H]4[C@@H]5CC[C@H](/C(C)=N/OC6CCCCC6)[C@@]5(C)CC[C@@H]43)C2)C=C[C@@H]1OC(C)=O` (single isomer, unassigned): the result in [1] was Active. For `CC(=O)OC[C@H]1OC(O[C@H]2CC[C@@]3(C)C(=CC[C@H]4[C@@H]5CC[C@H]([C@@](C)(O)CCCC(C)C)[C@@]5(C)CC[C@@H]43)C2)C=C[C@@H]1OC(C)=O` (stereo partly specified), the outcome in experiment [2] was Active. In the case of `C#CCO/N=C(\C)[C@H]1CC[C@H]2[C@@H]3CC=C4C[C@@H](OC5C=C[C@H](OC(C)=O)[C@@H](COC(C)=O)O5)CC[C@]4(C)[C@H]3CC[C@]12C` (stereo partly specified), the outcome in experiment [1] was Active. With `CC(=O)OC[C@H]1OC(O[C@H]2CC[C@@]3(C)C(=CC[C@H]4[C@@H]5CC[C@H](/C(C)=N/OCc6ccccc6)[C@@]5(C)CC[C@@H]43)C2)C=C[C@@H]1OC(C)=O` (stereo partly specified), the outcome in [1], in [5] and in [6] was Active. In addition, in experiment [9], the Activity result was “Dose-dependent effect”. With `CCCCCO/N=C(\C)[C@H]1CC[C@H]2[C@@H]3CC=C4C[C@@H](OC5C=C[C@H](OC(C)=O)C(COC(C)=O)O5)CC[C@]4(C)[C@H]3CC[C@]12C` (single isomer, unassigned), the result in experiment [1] was Active. For the molecule `C/C(=C\CCC(C)C)[C@H]1CC[C@H]2[C@@H]3CC=C4C[C@@H](OC5CCCCO5)CC[C@]4(C)[C@H]3CC[C@]12C` (stereo partly specified), the result in [1] was Active. Still for that read-out and setting: to `CC(=O)OCC1OC(O[C@H]2CC[C@@]3(C)C(=CC[C@H]4[C@@H]5CC[C@H](/C(C)=N/OC(C)C)[C@@]5(C)CC[C@@H]43)C2)C=C[C@@H]1OC(C)=O` (single isomer, unassigned) belongs “Active”.

For `CC(=O)OC[C@H]1OC(O[C@H]2CC[C@@]3(C)C(=CC[C@H]4[C@@H]5CC[C@H](/C(C)=N/OCC=C(C)C)[C@@]5(C)CC[C@@H]43)C2)C=C[C@@H]1OC(C)=O` (stereo partly specified), the outcome in experiment [1] was Active. On the same count and under the same terms, to `CCO/N=C(\C)[C@H]1CC[C@H]2[C@@H]3CC=C4C[C@@H](OC5C=C[C@H](OC(C)=O)C(COC(C)=O)O5)CC[C@]4(C)[C@H]3CC[C@]12C` (single isomer, unassigned) belongs “Active”.
